One data set deals with Escherichia coli. Put plainly: Antibacterial activity against Escherichia coli ATCC 25922 at pH 7 by CLSI M26A method. Format: functional. A digest of the protocol:
(§1)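 Modified CLSI M26-A bactericidal method in which phosphate-buffered saline (pH 7) replaced Mueller–Hinton broth and compound contact was cut to 1 h. The read-out was the minimum bactericidal concentration (MBC).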

The next data set relates to Staphylococcus aureus. Briefly: Antibacterial activity against Staphylococcus aureus ATCC 29213 at pH 7 by CLSI M26A method. Format: functional. In a few lines:
as §1

The next data set deals with Candida albicans. Put plainly: Antifungal activity against Candida albicans ATCC 10231 at pH 7 by CLSI M26A method. Format: functional. In a few lines: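 Modified CLSI M26-A method with phosphate-buffered saline (pH 7) in place of Mueller–Hinton broth and compound contact shortened to 1 h. The read-out was the minimum fungicidal concentration (MFC).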
Data set [1] is described as follows: Cytotoxicity against mouse L929 cells after 1 hr at pH 4 by Dojindo cell proliferation assay. Format: cell-based. In a few lines: (§2)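 L929 mouse fibroblasts exposed to test article for 1 h in test solution at pH 7, or at pH 4 where flagged. Compound then removed and cells incubated overnight. Viability read with Dojindo cell proliferation assay; CT50 reported in mM.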

Data set [2] in a line: Therapeutic index, ratio of CT50 for mouse L929 cells to Escherichia coli ATCC 25922. The following applies: pooled result: one value given for 2 cell lines, strains, targets or settings, read-out: TI. It is filed as cell-based.
The nature of data set [3]: Therapeutic index, ratio of CT50 for mouse L929 cells to Candida albicans ATCC 10231. Particulars: read-out: TI. It is filed as cell-based. A digest of the protocol: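 Antifungal index is the L929 CT50 (1 h exposure, overnight recovery, Dojindo viability) divided by the MFC against C. albicans. MFC is from a modified CLSI M26-A method: phosphate-buffered saline pH 7 in place of Mueller–Hinton broth, 1 h compound residence.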

A short description of data set [4]: Cytotoxicity against mouse L929 cells after 1 hr at pH 7 by Dojindo cell proliferation assay. It is filed as cell-based. A digest of the protocol: as §2

Converted amounts (≈) assume the structure as drawn.

The MBC is the smallest concentration meeting the test's criterion for killing. High values mean weaker bactericidal potency, low ones greater bactericidal potency. As usually defined, the MFC is the smallest concentration meeting the test's criterion for killing the fungus. Lower therefore signals greater fungicidal potency. Broadly, the CC50 is the concentration giving 50% cytotoxicity. For `C[N+]1(C)CCC2(CC1)CN(Cl)C(=O)O2.[Cl-]`, the minimal bactericidal concentration (MBC) in the data set with Escherichia coli was 16 µg/mL; against Staphylococcus aureus, 32 µg/mL. Further, the MFC in the data set on Candida albicans was 256 µg/mL. For the same molecule, the cytotoxic concentration (CC50) at 1 h in data set [1] amounted to 700 µM. The selectivity ratio in data set [2] was determined as 7.9; in data set [3] it was 0.7.

`CC1(CS(=O)(=O)[O-])COC(=O)N1Cl.[Na+]` (configuration not stated): the MBC against Escherichia coli amounted to 256 µg/mL; in the data set on Staphylococcus aureus it was 128 µg/mL. The same molecule returned an MFC against Candida albicans of 1020 µg/mL. This molecule yielded a cytotoxic concentration (CC50) at 1 h in data set [4] of 800 µM. For the same molecule, the figures for the selectivity ratio in data set [2] and in data set [3] were 1.4 and 0.25, respectively.

Take `CC1(CS(=O)(=O)CCS(=O)(=O)[O-])COC(=O)N1Cl.[Na+]` (configuration not stated): the MBC in the data set with Escherichia coli amounted to 16 µg/mL; in the data set on Staphylococcus aureus, 32 µg/mL. For the same molecule, the MFC in the data set on Candida albicans was 128 µg/mL. This molecule also came in with a half-maximal cytotoxic concentration (CC50) at 1 h in data set [4] of 600 µM. Besides, the selectivity ratio is 8.5 in data set [2] and 1.5 in data set [3].

Regarding `CC1(CS(=O)(=O)CCCC(=O)O)COC(=O)N1Cl` (configuration not stated), the minimum bactericidal concentration (MBC) amounted to 16 µg/mL (≈ 53.4 µM) against Escherichia coli and 8 µg/mL (≈ 26.7 µM) in the data set with Staphylococcus aureus. In the data set with Candida albicans, the minimum fungicidal concentration (MFC) is > 1020 µg/mL. In addition, the cytotoxic concentration (CC50) at 1 h in data set [4] is 520 µM. Further, the selectivity ratio in data set [2] was 14.

`CC1(C[N+]2(C)CCCC2)COC(=O)N1Cl.[Cl-]` (configuration not stated): the MBC with Escherichia coli and against Staphylococcus aureus was 4 µg/mL each time. In the data set with Candida albicans, this molecule showed an MFC of 16 µg/mL. The CC50 at 1 h in data set [1] was found to be 1130 µM. Also, the selectivity ratio is 76 in data set [2] and 19 in data set [3].

For the molecule `CC1(C)C(CS(=O)(=O)[O-])OC(=O)N1Cl.[Na+]` (configuration not stated), the values for the MBC with Escherichia coli and against Staphylococcus aureus were 256 µg/mL and 512 µg/mL, respectively. Besides, the MFC in the data set with Candida albicans came to 1020 µg/mL. Also, half-maximal cytotoxicity in data set [4] (CC50 at 1 h) was put at 4300 µM. The selectivity ratio in data set [2] came out at 2.9; in data set [3], 1.

On to `CC1(C)COC(=O)N1Cl`, for which the MBC in the data set with Escherichia coli worked out at 1 µg/mL (≈ 6.69 µM); against Staphylococcus aureus, 4 µg/mL (≈ 26.7 µM). The same molecule came in with a minimum fungicidal concentration (MFC) against Candida albicans of 512 µg/mL (≈ 3420 µM). Besides, in data set [4], half-maximal cytotoxicity (CC50 at 1 h) was put at 70 µM. Moreover, the selectivity ratio was 5.2 in data set [2] and 0.02 in data set [3].

For `CC[N+](C)(C)CC1(C)COC(=O)N1Cl.[Cl-]` (configuration not stated), the results for the MBC with Escherichia coli and against Staphylococcus aureus were 2 µg/mL and 4 µg/mL, respectively. This molecule displayed a minimum fungicidal concentration (MFC) against Candida albicans of 8 µg/mL. Also, the CC50 at 1 h in data set [1] is 860 µM. The selectivity ratio amounted to 78 in data set [2] and 28 in data set [3].

`CC1(C[N+](C)(C)C)COC(=O)N1Cl.[Cl-]` (configuration not stated): the MBC is 2 µg/mL against Escherichia coli and 4 µg/mL against Staphylococcus aureus. The molecule further yielded an MFC with Candida albicans of 16 µg/mL.

As for `CC1(C)C(C[N+](C)(C)C)OC(=O)N1Cl.[Cl-]` (configuration not stated), the minimal bactericidal concentration (MBC) was 16 µg/mL in the data set on Escherichia coli and 32 µg/mL in the data set with Staphylococcus aureus. The molecule also yielded an MFC with Candida albicans of 64 µg/mL. Half-maximal cytotoxicity in data set [4] (CC50 at 1 h) was put at 690 µM. Also, the values for the selectivity ratio in data set [2] and in data set [3] were 7.6 and 2.7, respectively.

For `CCC[N+](C)(C)CC1(C)COC(=O)N1Cl.[Cl-]` (configuration not stated), the MBC with Escherichia coli and in the data set on Staphylococcus aureus was 2 µg/mL in each case. Further, the minimal fungicidal concentration (MFC) in the data set on Candida albicans came out at 8 µg/mL. For the same molecule, the CC50 at 1 h in data set [1] was determined as 900 µM. Further, the results for the selectivity ratio in data set [2] and in data set [3] were 122 and 31, respectively.

Source of the values: ChEMBL document CHEMBL1770087, “Novel 3-chlorooxazolidin-2-ones as antimicrobial agents” (Bioorg Med Chem Lett, 2011).
